Experimental findings from ChEMBL document CHEMBL1135521 (J Med Chem, 2002) are described below.

The structures appear in SMILES notation.

The nature of series [1]: Concentration required to cause 50% death of uninfected MT-4 cells. Type of series: ADME, cell-based, MT4. Particulars: human.
Series [2] has as its system MT4. Nature of the series: Concentration required to inhibit syncytia formation by 50% on MT-4 cells. The class given is functional, cell-based. Particulars: Homo sapiens. Summed up:
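HIV-infected MT4 cell cultures were scored by observing the virus's fusogenic effect, that is, syncytium formation. EC50 is the concentration that halves syncytium formation, and compounds were tested up to 50 µM.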

Series [3] addresses Human immunodeficiency virus type 1 protease (Human immunodeficiency virus 1, UniProt Q72874). Kind of series: Concentration required to inhibit HIV-1 protease cleavage by 50%.
A short description of series [4]: Selectivity index, expressed as the ratio of CC50 and EC50. To be noted: read-out: SI. The method, boiled down: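 Ratio of CC50 to EC50 in HIV-infected MT4 cell cultures. The antiviral EC50 comes from inhibition of virus-induced syncytium formation (the fusogenic effect), scored by observing the cultures.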

In turn, `CC(C)CN(C[C@H](O)[C@@H](NC(=O)O[C@@H]1CCOC1)Sc1ccccc1)S(=O)(=O)c1ccc(N)cc1` yielded a CC50 in series [1] of over 50 µM. The EC50 in series [2] is over 50 µM. Further, the IC50 in series [3] amounted to 12.5 µM.

As for `CC(C)CN(C[C@@H](O)[C@H](NC(=O)O[C@@H]1CCOC1)Sc1ccccc1)S(=O)(=O)c1ccc(N)cc1`, the CC50 in series [1] is over 50 µM. For the same compound, in series [2], the EC50 is over 50 µM. In addition, in series [3], half-maximal inhibition (IC50) required 1.4 µM.

The compound `CC(C)CN(C[C@H](O)[C@H](NC(=O)O[C@@H]1CCOC1)Sc1ccccc1)S(=O)(=O)c1ccc(N)cc1` yielded a CC50 in series [1] of over 50 µM. In series [2], this compound had an EC50 of over 50 µM. In addition, in series [3], the midpoint of inhibition, the IC50, lay at 11.6 µM.

Consider `CC(C)CN(C[C@@H](O)[C@@H](NC(=O)O[C@@H]1CCOC1)Sc1ccccc1)S(=O)(=O)c1ccc(N)cc1`, for which the CC50 in series [1] was over 50 µM. The compound further yielded an EC50 in series [2] of over 50 µM. The compound further yielded an IC50 in series [3] of 16.7 µM.

In turn, `CC(C)CN(CC(O)C(NC(=O)O[C@H]1CCOC1)Sc1ccccc1)S(=O)(=O)c1ccc(N)cc1` (some centres not stated) showed a CC50 in series [1] of over 50 µM. In series [2], this compound showed an EC50 of 50 µM. In series [4], the selectivity ratio is over 1.

`CC(C)CN(C[C@@H](O)[C@H](Cc1ccccc1)NC(=O)O[C@H]1CCOC1)S(=O)(=O)c1ccc(N)cc1` displayed a CC50 in series [1] of over 50 µM. The EC50 in series [2] worked out at 0.01 µM.

The CC50 is the concentration at which the toxic effect on the cells reaches its halfway point. A lower CC50 goes with greater toxicity to the cells. By EC50 is commonly meant the midpoint of the concentration-response curve. Lower therefore signals greater potency. Broadly, the IC50 is the concentration at which inhibition is half-maximal. The low end stands for greater potency in that assay, the high end for weaker potency in that assay.
